According to ChEMBL document CHEMBL4049458, “Structure-Based Optimization of Thiophene[3,2-d]pyrimidine Derivatives as Potent HIV-1 Non-nucleoside Reverse Transcriptase Inhibitors with Improved Potency against Resistance-Associated Variants” (J Med Chem, 2017):

Columns and labels:
[1] = system: Human immunodeficiency virus 1; test: Antiviral activity against wild type HIV1 3B harboring reverse transcriptase infected in human MT4 cells assessed as protection against virus induced cytotoxicity after 5 days by MTT assay; type: functional, cell-based; conditions: Human immunodeficiency virus 1, 3B, MT4, 120 h
[2] = system: Human immunodeficiency virus 2; test: Antiviral activity against HIV2 ROD harboring reverse transcriptase infected in human MT4 cells assessed as protection against virus induced cytotoxicity after 5 days by MTT assay; type: functional, cell-based; conditions: Human immunodeficiency virus 2, ISOLATE ROD, MT4, 120 h
[3] = Cytotoxicity against human MT4 cells assessed as cell viability after 5 days by MTT assay; type: cell-based
[4] = Selectivity index, ratio of CC50 for human MT4 cells to EC50 for wild type HIV1 3B harboring reverse transcriptase infected in human MT4 cells
[5] = Selectivity index, ratio of CC50 for human MT4 cells to EC50 for reverse transcriptase L100I mutant in human MT4 cells infected HIV1 3B
[6] = Selectivity index, ratio of CC50 for human MT4 cells to EC50 for reverse transcriptase K103N mutant in human MT4 cells infected HIV1 3B
[7] = Selectivity index, ratio of CC50 for human MT4 cells to EC50 for reverse transcriptase Y181C mutant in human MT4 cells infected HIV1 3B
[8] = Selectivity index, ratio of CC50 for human MT4 cells to EC50 for reverse transcriptase Y188L mutant in human MT4 cells infected HIV1 3B
[9] = Selectivity index, ratio of CC50 for human MT4 cells to EC50 for reverse transcriptase E138K mutant in human MT4 cells infected HIV1 3B
[10] = Selectivity index, ratio of CC50 for human MT4 cells to EC50 for reverse transcriptase F227L/V106A double mutant in human MT4 cells infected HIV1 3B
[11] = Selectivity index, ratio of CC50 for human MT4 cells to EC50 for HIV1 RES056 reverse transcriptase K103N/Y181C double mutant infected in human MT4 cells
[12] = Fold resistance, ratio of EC50 for reverse transcriptase E138K mutant in human MT4 cells infected HIV1 3B to EC50 for wild type HIV1 3B harboring reverse transcriptase infected in human MT4 cells; type: functional
In short: (§1)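 MT-4 cells at 6 × 10^5 cells/mL were infected with WT HIV-1 IIIB or RT-mutant strains at 100−300 CCID50, with 5-fold serial compound dilutions in triplicate wells. After 5 days, viability was read by MTT reduction at 540 and 690 nm, using the median OD of three wells. […] Fold resistance is mutant EC50 divided by WT EC50.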

[13] = system: Human immunodeficiency virus type 1 reverse transcriptase (Human immunodeficiency virus 1), Q72547 [K103N]; test: Potency index, ratio of EC50 for NVP to EC50 for test compound for reverse transcriptase K103N mutant in human MT4 cells infected HIV1 3B; type: cell-based
[14] = system: Human immunodeficiency virus type 1 reverse transcriptase (Human immunodeficiency virus 1), Q72547 [K103N]; test: Potency index, ratio of EC50 for EFV to EC50 for test compound for reverse transcriptase K103N mutant in human MT4 cells infected HIV1 3B; type: cell-based
[15] = Inhibition of recombinant wild type HIV1 3B reverse transcriptase infected in human MT4 cells assessed as decrease in biotin-dUTP incorporation after 1 hr; type: cell-based; conditions: Human immunodeficiency virus 1, 3B, MT4, 1 h
In short: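 Recombinant HIV-1 RT assayed with a kit ELISA. Enzyme, reconstituted template and nucleotides (DIG-dUTP, biotin-dUTP, dTTP) were incubated in incubation buffer with or without inhibitor for 1 h at 37 °C. Product was captured on streptavidin plates for 1 h at 37 °C, then anti-DIG-POD was added for 1 h at 37 °C, followed by ABTS. Read at OD405.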

[16] = Fold resistance, ratio of EC50 for reverse transcriptase K103N/Y181C double mutant in human MT4 cells infected HIV1 RES056 to EC50 for wild type HIV1 3B harboring reverse transcriptase infected in human MT4 cells; type: functional; in short: as §1
[17] = Fold resistance, ratio of EC50 for reverse transcriptase K103N mutant in human MT4 cells infected HIV1 3B to EC50 for wild type HIV1 3B harboring reverse transcriptase infected in human MT4 cells; type: functional; in short: as §1
[18] = Fold resistance, ratio of EC50 for reverse transcriptase L100I mutant in human MT4 cells infected HIV1 3B to EC50 for wild type HIV1 3B harboring reverse transcriptase infected in human MT4 cells; type: functional; in short: as §1
[19] = Fold resistance, ratio of EC50 for reverse transcriptase Y181C mutant in human MT4 cells infected HIV1 3B to EC50 for wild type HIV1 3B harboring reverse transcriptase infected in human MT4 cells; type: functional; in short: as §1
[20] = Fold resistance, ratio of EC50 for reverse transcriptase Y188L mutant in human MT4 cells infected HIV1 3B to EC50 for wild type HIV1 3B harboring reverse transcriptase infected in human MT4 cells; type: functional; in short: as §1
[21] = Fold resistance, ratio of EC50 for reverse transcriptase F227L/V106A double mutant in human MT4 cells infected HIV1 3B to EC50 for wild type HIV1 3B harboring reverse transcriptase infected in human MT4 cells; type: functional; in short: as §1
[22] = AUC(0 to t) in Sprague-Dawley rat at 24 mg/kg, po by LC-MS analysis; type: ADME, organism-based; conditions: in vivo
Rattus norvegicus [23] = test: AUC(0 to infinity) in Sprague-Dawley rat at 24 mg/kg, po by LC-MS analysis; type: ADME, organism-based; parameters: dose 24 mg/kg, route oral, time infinity; conditions: in vivo
[24] = AUC(0 to t) in Sprague-Dawley rat at 2 mg/kg, iv by LC-MS analysis; type: ADME, organism-based; conditions: in vivo
[25] = AUC(0 to infinity) in Sprague-Dawley rat at 2 mg/kg, iv by LC-MS analysis; type: ADME, organism-based; parameters: dose 2 mg/kg, time infinity, route intravenous; conditions: in vivo
[26] = MRT(0 to t) in Sprague-Dawley rat at 24 mg/kg, po by LC-MS analysis; type: ADME, organism-based; conditions: in vivo
[27] = MRT(0 to infinity) in Sprague-Dawley rat at 24 mg/kg, po by LC-MS analysis; type: ADME, organism-based; conditions: in vivo
[28] = MRT(0 to t) in Sprague-Dawley rat at 2 mg/kg, iv by LC-MS analysis; type: ADME, organism-based; conditions: in vivo
[29] = MRT(0 to infinity) in Sprague-Dawley rat at 2 mg/kg, iv by LC-MS analysis; type: ADME, organism-based; conditions: in vivo
Rattus norvegicus [30] = test: VRT(0 to t) in Sprague-Dawley rat at 24 mg/kg, po by LC-MS analysis; type: ADME, organism-based; conditions: in vivo
Rattus norvegicus [31] = test: VRT(0 to infinity) in Sprague-Dawley rat at 24 mg/kg, po by LC-MS analysis; type: ADME, organism-based; conditions: in vivo
Rattus norvegicus [32] = test: VRT(0 to t) in Sprague-Dawley rat at 2 mg/kg, iv by LC-MS analysis; type: ADME, organism-based; conditions: in vivo
Rattus norvegicus [33] = test: VRT(0 to infinity) in Sprague-Dawley rat at 2 mg/kg, iv by LC-MS analysis; type: ADME, organism-based; conditions: in vivo
[34] = Apparent half life in Sprague-Dawley rat at 24 mg/kg, po by LC-MS analysis; type: ADME, organism-based; conditions: in vivo, read-out: t1/2(app) (converted)
[35] = Apparent half life in Sprague-Dawley rat at 2 mg/kg, iv by LC-MS analysis; type: ADME, organism-based; conditions: in vivo, read-out: t1/2(app) (converted)
[36] = Tmax in Sprague-Dawley rat at 24 mg/kg, po by LC-MS analysis; type: ADME, organism-based; conditions: in vivo
Rattus norvegicus [37] = test: Apparent clearance during terminal phase in Sprague-Dawley rat at 2 mg/kg, iv by LC-MS analysis; type: ADME, organism-based; conditions: in vivo
[38] = Cmax in Sprague-Dawley rat at 24 mg/kg, po by LC-MS analysis; type: ADME, organism-based; parameters: dose 24 mg/kg, route oral; conditions: in vivo
[39] = Cmax in Sprague-Dawley rat at 2 mg/kg, iv by LC-MS analysis; type: ADME, organism-based; parameters: dose 2 mg/kg, route intravenous; conditions: in vivo
Mus musculus [40] = test: Toxicity in Kunming mouse assessed as mortality at 2000 mg/kg, ig administered via gavage measure after 2 weeks; type: organism-based; conditions: in vivo, po, 336 h
Mus musculus [41] = test: Toxicity in Kunming mouse assessed as increase in body weight at 2000 mg/kg, ig administered via gavage measure after 2 weeks; type: organism-based; conditions: in vivo, po, 336 h

SMILES	EC50 [1] [nM]	EC50 [2] [nM]	CC50 at 120 h [3] [nM]	selectivity ratio ([4]; MT4 cells)	selectivity ratio ([5]; MT4 cells)	selectivity ratio ([6]; MT4 cells)	selectivity ratio ([7]; MT4 cells)	selectivity ratio ([8]; MT4 cells)	selectivity ratio ([9]; MT4 cells)	selectivity ratio ([10]; MT4 cells)	selectivity ratio ([11]; MT4 cells)	Ratio EC50 [12]	IC50 [15] [nM]	Ratio EC50 [16]	also measured
Cc1cc(C#N)cc(C)c1Oc1nc(NC2CCC(NCc3ccc(S(C)(=O)=O)cc3)CC2)nc2ccsc12 (stereo unspecified)	57.3	> 75200	75200	1320	≤ 1	212	< 1	≤ 1	556	< 1	< 1	2.4			
Cc1cc(C#N)cc(C)c1Oc1nc(NC2CCN(Cc3ccc(S(C)(=O)=O)cc3)CC2)nc2sccc12	3.56	> 1190	1190	335	152	725	200	124	164	137	28				Ratio EC50 [13]: 3370; Ratio EC50 [14]: 50
Cc1cc(C#N)cc(C)c1Oc1nc(NC2CCN(Cc3ccc(S(N)(=O)=O)cc3)CC2)nc2sccc12	1.97	> 24100	24100	12300	5440	7370	3160	3170	3180	2730	625		420		
Cc1cc(/C=C/C#N)cc(C)c1Oc1nc(NC2CCN(Cc3cccnc3)CC2)nc2ccsc12	3.22	> 3860	3860	1200	866	872	637	358	587	664	308			3.4 - 6	
Cc1cc(C#N)cc(C)c1Oc1nc(NC2CCC(NCc3ccc([N+](=O)[O-])cc3)CC2)nc2ccsc12 (stereo unspecified)	100	> 54400	54400	544	35	79	≤ 2	5	344	84	< 1	1.6			
Cc1cc(C#N)cc(C)c1Oc1nc(Nc2ccc(C#N)cc2)nc(N)c1Br [ETRAVIRINE]	4.07		> 4590									0.6 - 7.2	1000	4.2	selectivity ratio [4]: > 1130; selectivity ratio [5]: > 853; selectivity ratio [6]: > 1950; selectivity ratio [7]: > 291; selectivity ratio [8]: > 224; selectivity ratio [9]: > 318; selectivity ratio [10]: 156; selectivity ratio [11]: > 270; Ratio EC50 [17]: 0.6 - 7.2; Ratio EC50 [18]: 1.3; Ratio EC50 [19]: 0.6 - 7.2; Ratio EC50 [20]: 0.6 - 7.2; Ratio EC50 [21]: 0.6 - 7.2
Cc1cc(/C=C/C#N)cc(C)c1Oc1nc(NC2CCN(Cc3ccc(S(C)(=O)=O)cc3)CC2)nc2ccsc12	2.32		1800										890		
Cc1cc(C#N)cc(C)c1Oc1nc(NC2CCN(Cc3ccc(S(N)(=O)=O)cc3)CC2)nc2ccsc12					> 67400	> 78100	> 70000	> 75800	> 78100	> 53500	> 7350			21	Ratio EC50 [18]: 2.4
Cc1cc(/C=C/C#N)cc(C)c1Oc1nc(NC2CCN(Cc3ccc(S(N)(=O)=O)cc3)CC2)nc2ccsc12	1.22												160		AUC(0-t) [22]: 2320 ng·h/mL; AUC (Rattus norvegicus [23]): 2692.2 ng·h/mL; AUC(0-t) [24]: 1370 ng·h/mL; AUC(0-inf) [25]: 1390 ng·h/mL; MRT last [26]: 3.71 h; MRT inf [27]: 5.54 h; MRT last [28]: 1.57 h; MRT inf [29]: 1.69 h; VRT(t) (Rattus norvegicus [30]): 8.11 hr2; VRT (Rattus norvegicus [31]): 35.67 hr2; VRT(t) (Rattus norvegicus [32]): 2.78 hr2; VRT (Rattus norvegicus [33]): 3.72 hr2; half-life [34]: 3.93 h; half-life [35]: 1.34 h; Tmax [36]: 1.7 h; CLz/F (Rattus norvegicus [37]): 0.242 mL/min/kg; Cmax [38]: 553 ng/mL; Cmax [39]: 2220 ng/mL; Activity (Mus musculus [40]): Non-Toxic; Activity (Mus musculus [41]): Non-Toxic
Cc1cc(C#N)cc(C)c1Oc1nc(NC2CCN(Cc3ccc(S(N)(=O)=O)cc3)CC2F)nc2ccsc12 (stereo unspecified)	5.69	> 5150	5150	906	576	653	171	370	296	590	138	1.4 - 6.5		1.4 - 6.5	Ratio EC50 [17]: 1.4 - 6.5; Ratio EC50 [18]: 1.4 - 6.5; Ratio EC50 [19]: 1.4 - 6.5; Ratio EC50 [20]: 1.4 - 6.5; Ratio EC50 [21]: 1.4 - 6.5
Cc1cc(/C=C/C#N)cc(C)c1Oc1nc(NC2CCN(Cc3cccc(Cl)c3)CC2)nc2ccsc12	25.9	> 4880	4880	188	163	164	69	29	37	72	33				
Cc1cc(/C=C/C#N)cc(C)c1Oc1nc(NC2CCN(Cc3cccc(C(N)=O)c3)CC2)nc2ccsc12	3.26	> 3530	3530	1080	689	1190	563	129	551	448	81				
Cc1cc(C#N)cc(C)c1Oc1nc(NC2CCC(NCc3ccc(S(N)(=O)=O)cc3)CC2)nc2ccsc12 (stereo unspecified)	42.2		3690										4020		
